FLuc inhib CS – inhibits firefly luciferase, flagging false hits in luciferase inhibition screens; ATPLite firefly luciferase biochemical luminescence, 10 min; inhibition, % at 10 µM; 200,000 tested, 1.5% active; P08659;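 active = inhibition above about 50% when tested at 10 µM, limit read from the data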
Target sequence (P08659 whole entry, looked up): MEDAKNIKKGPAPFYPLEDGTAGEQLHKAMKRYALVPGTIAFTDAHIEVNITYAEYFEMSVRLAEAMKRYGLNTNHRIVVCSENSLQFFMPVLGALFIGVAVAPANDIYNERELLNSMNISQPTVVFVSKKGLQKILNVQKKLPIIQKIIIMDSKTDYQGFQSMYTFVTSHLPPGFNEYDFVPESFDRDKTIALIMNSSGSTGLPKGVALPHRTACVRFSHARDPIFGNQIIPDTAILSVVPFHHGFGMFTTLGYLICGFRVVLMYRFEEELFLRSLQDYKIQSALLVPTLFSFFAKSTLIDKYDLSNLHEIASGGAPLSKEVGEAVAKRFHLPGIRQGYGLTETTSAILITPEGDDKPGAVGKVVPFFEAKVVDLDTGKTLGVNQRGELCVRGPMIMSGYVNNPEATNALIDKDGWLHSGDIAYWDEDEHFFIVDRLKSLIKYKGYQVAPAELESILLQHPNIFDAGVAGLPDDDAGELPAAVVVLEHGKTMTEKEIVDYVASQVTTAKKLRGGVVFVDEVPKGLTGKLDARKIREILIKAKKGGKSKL
FLuc stim CS – affects firefly luciferase, flagging false hits in luciferase stimulation screens. P08659. ATPlite luciferase biochemical, luminescence, 10 min; 0 = ATP-free wells, 1 = DMSO control. activation factor at 10 µM. 200,000 tested, under 10 active;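 active = luciferase activation factor, scaled between plate controls, of at least 2 with compound at 10 µM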
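System: cell-free luciferase reagent; medium: PBS as buffer for the ATP substrate; doses: test compounds dosed from 2 mM stocks in 100% DMSO; incubation: 10 min, room temperature; measured by: luminescence from luciferase reaction; read-out: luciferase activation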
NF-kB neuron act – NF-kB expression increase, human neuronal cells; NF-kB reporter expression; active compounds read high; fold change at 12.5 µM; 190,000 tested, 1.6% active; in the data active = fold change above about 3.3
STAT1 activator – activators of IFN-gamma induced STAT1 signaling | 200,000 tested, 2.6% active | activation (% of control), % at 5.5 µM | AID 932 | NIH 3T3 STAT1-luciferase reporter, luminescence; 100% = IFN-gamma alone, no compound;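 active = activation above the screen-wide mean activation plus 3 SD, cut at about 130% in these data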;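 also: raw ratio to IFN-gamma control signal so 100% means no change and 0% no light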
APP 5'UTR act – activates APP 5'UTR luciferase reporter; activation, % at 2 µM; 190,000 tested, 1% active; SH-SY5Y APP 5'UTR luciferase reporter, luminescence; zero percent = DMSO vehicle wells;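 active = activation above a set limit, based on mean plus 3 SD of controls, cut at about 140% in these data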
SDO1 yeast rescue – sdo1-depleted yeast growth rescue; 140,000 tested, 0.21% active; S. cerevisiae sdo1-depleted JHY4D growth rescue, OD600 30 h; active compounds read high; pdr5 snq2 efflux-pump mutant strain; z-score at 10 µM; AID 817;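 active = z-score above 3 at both the 24 hr and the 30 hr optical density reads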;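 also: z-score against mean and SD of all compound wells on the same plate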
Starred values were filed as active, the others as inactive; . = no result given. Sampled rows, rich in hits. Any-hit rate of the full collection: about 4.3%.

SMILES | FLuc inhib CS | FLuc stim CS | NF-kB neuron act | STAT1 activator | APP 5'UTR act | SDO1 yeast rescue
CN(C)c1ccc(N/C=C/C(=O)c2ccc(F)cc2)cc1 | 58* | 0.4 | 4.6* | 120 | 67 | 0.94
Cc1cc(C)c2c(N)c3ccccc3nc2n1 | -8 | 1.1 | 1.3 | 132* | -11 | 0.54
O=C1NC(=S)N/C1=C/C=C/c1ccccc1 | 4 | 1 | 2.5 | 134* | 0 | .
Cc1nn(C)cc1/C=C/C(=O)c1cccs1 | 63* | 0.4 | 6.3* | 116 | 126 | -0.3
Cc1nn(C)c(C)c1/C=C/C(=O)c1cccs1 | . | . | 2.2 | 115 | 13 | 1.6
Fc1cccc(Cl)c1Cn1nnc(-c2ccc3c(c2)OCO3)n1 | 12 | 0.9 | 3.6* | 119 | 68 | -1.6
Cc1ccc(-c2nc3cc(Cl)ccc3o2)cc1 | 86* | 0.1 | 8.5* | 162* | 27 | -0.74
Nc1ccc2nc(-c3ccccc3)[nH]c2c1 | 57* | 0.4 | 1.2 | 131* | 57 | -0.4
COc1cc(/C=N/N2C(=O)C3C4C=CC(CC4)C3C2=O)ccc1O (configuration not stated) | 14 | 0.9 | 1.1 | 127 | 2 | .
COc1ccc(C(=O)Nc2ccc(N3CCN(C(=O)c4ccccc4)CC3)cc2)cc1[N+](=O)[O-] | 1 | 1 | 1 | 97 | 3 | .
COc1cc(NC(=O)c2c(F)c(F)c(F)c(F)c2F)c(OC)cc1Cl | -7 | 1.1 | 1.4 | 110 | -9 | -0.48
CC(=O)c1c(C)[nH]c(C(=O)OCC(=O)N2CCc3ccccc32)c1C | 6 | 0.9 | 1.3 | 114 | 16 | -1.4
CCOC(=O)C(C(=O)Nc1nccs1)C1CCCCC1 (configuration not stated) | -6 | 1.1 | 1.1 | 104 | -3 | 0.67
COc1ccc2c(c1)CCC1C2=NN(/C(C)=C\C(C)=O)C1c1ccc(F)cc1 (configuration not stated) | 22 | 0.8 | 1.8 | 130* | 43 | .
NS(=O)(=O)c1ccc(NC(=O)COC(=O)/C(=C/c2cccs2)c2cccs2)cc1 | -7 | 1.1 | 0.92 | 92 | 9 | .
CCOc1ccc(-c2cc(C(=O)N3CCN(C)CC3)c3ccccc3n2)cc1 | 83* | 0.2 | 2 | 117 | 37 | 0.01
O=C(/C=C/N1CCOCC1)c1cc2ccccc2o1 | 41 | 0.6 | 2 | 127 | 27 | 0.82
Cc1ccc(C(=O)/C=C2\NCC(C)NC2=O)cc1 (configuration not stated) | 69* | 0.3 | 2.3 | 110 | 117 | 0.14
Cc1cccc(-n2ncc3c(N4CCOCC4)ncnc32)c1 | 94* | 0.1 | 1.6 | 91 | 67 | 1.5
Cc1ccc(NC(=O)c2cc3ccccc3oc2=O)cc1S(=O)(=O)N(C)C | 87* | 0.1 | 0.54 | 45 | -47 | .
CC(=O)c1c(C)[nH]c(C(=O)OCc2ccccc2)c1C | 3 | 1 | 2.2 | 142* | 50 | -1.6
N/C(=N\OC(=O)/C=C/c1ccccc1)c1ccccc1 | 85* | 0.1 | 5.9* | 138* | 136* | -2.2
Cc1cccc(NC(=O)c2onc3c2CCCC3)c1C | 30 | 0.7 | 2.7 | 140* | 78 | -0.81
CCOCC(=O)Nc1nc2ccccc2s1 | 12 | 0.9 | 1.9 | 128 | 24 | 0.85
O=C1CCCC(O)=C1C=NCc1ccccc1 | -7 | 1.1 | 0.98 | 104 | 5 | .
SMILES | FLuc inhib CS | FLuc stim CS | NF-kB neuron act | STAT1 activator | APP 5'UTR act | SDO1 yeast rescue
CCc1nnc(NC(=O)CSc2ccc(-c3nc4ccc(C)cc4[nH]3)cn2)s1 | 58* | 0.4 | 2.8 | 115 | 138* | -0.42
Cc1nc(SCC(O)CO)c([N+](=O)[O-])[nH]1 (configuration not stated) | -8 | 1.1 | 3.5* | 102 | -1 | -0.13
COc1cccc(/C(C)=N/NC(=O)Cc2c(C)[nH][nH]c2=O)c1 | -1 | 1 | 0.9 | 101 | 14 | .
COc1ccc(C2=NN3C(C2)c2ccccc2OC3c2cccs2)cc1 (configuration not stated) | -8 | 1.1 | 3.8* | 108 | 155* | .
CCc1ccc(C(=O)COC(=O)c2nn(C)c(=O)c3ccccc23)cc1 | 22 | 0.8 | 1.1 | 100 | 35 | .
COc1ccc(NC(=O)c2ccc3c(c2)OCO3)cc1[N+](=O)[O-] | 26 | 0.7 | 1.2 | 139* | 37 | .
O=C(N/N=C/C=C\c1ccccc1[N+](=O)[O-])c1cccs1 | 8 | 0.9 | 5.2* | 101 | 1 | -0.64
Cc1ccc(NC(=O)c2snc3ccc(Cl)cc23)cc1C | 0 | 1 | 1.7 | 130* | 92 | -0.34
COc1ccc(OC)c(NC(=O)c2cc3ccccc3o2)c1 | 4 | 1 | 1.1 | 108 | 2 | -0.31
Cc1cc(C)n(-c2nc3ccccc3s2)n1 | 18 | 0.8 | 2.1 | 122 | 38 | .
O=C(N/N=C\c1cn(-c2ccccc2)nc1-c1ccccc1)c1ccc2c(c1)OCO2 | 6 | 0.9 | 0.37 | 100 | 11 | -1.2
CNC(=S)N/N=C/c1c(C)nn(-c2ccccc2)c1Cl | 3 | 1 | 1.2 | 108 | -1 | -1.8
Cc1nc2nc(-c3ccc(Cl)cc3)cn2nc1C | 41 | 0.6 | 3.3* | 94 | 85 | -0.49
Cc1nn(-c2ccccn2)c2c1-c1nc(N)ncc1CC2 | 61* | 0.4 | 1.7 | 134* | 45 | 0.96
Cc1cccc(N/N=C2/COC(C)(C)CC2=O)c1 | 29 | 0.7 | 1.2 | 136* | 71 | 0.47
O=C(CCC(=O)NNC(=O)Nc1cccc(Cl)c1)NCc1ccccc1 | -4 | 1 | 1.2 | 106 | 14 | .
COc1ccc(/C=N/NC(=O)c2nc(-c3ccccc3)cc(-c3ccccc3)n2)cc1 | 11 | 0.9 | 0.43 | 120 | 2 | -1.8
COc1ccc2nc(N3CCOCC3)cc(C)c2c1 | 45 | 0.6 | 5* | 120 | 114 | 1.5
Cc1cccc(Cc2nnc(CCC(=O)N3CCCCC3c3nccs3)o2)c1 (configuration not stated) | -3 | 1 | 1.1 | 107 | -7 | .
CC(C)(C)c1ccc(OCC(=O)NNC(=O)c2cccnc2)cc1 | 5 | 1 | 1.2 | 103 | 24 | .
COC(=O)c1ccc(/C=C(\C#N)c2nc3ccccc3s2)cc1 | 9 | 0.9 | 1 | 96 | 9 | 0.93
Cc1nn(CC(=O)NCc2ccc(-n3cccn3)cc2)c(C)c1[N+](=O)[O-] | -6 | 1.1 | 0.71 | 105 | 12 | -0.13
CN1CCN(c2ccc(NC(=O)c3ccc4c(c3)OCCO4)cc2)CC1 | 47 | 0.5 | 1.6 | 132* | 141* | .
Cc1nn(-c2nc3ccccc3s2)c(N)c1Sc1ccc(F)cc1 | 1 | 1 | 1.2 | 138* | 32 | 1.6
CCn1c2ccccc2c2cc(NC(=O)c3cccc(OC)c3OC)ccc21 | -7 | 1.1 | 1 | 100 | 19 | 0.15
COc1cccc(C(=O)Nc2ccc(N(C)C)cc2)c1OC | 42 | 0.6 | 2.1 | 142* | 53 | -0.24
O=C(c1ccc(Br)cc1)c1cc([N+](=O)[O-])ccc1N1CCCCC1 | 1 | 1 | 5* | 102 | -95 | -0.09

Assay outcomes from PubChem.
